The values that follow come from ChEMBL document CHEMBL4613298, “GPBAR1 Activation by C6-Substituted Hyodeoxycholane Analogues Protect against Colitis” (ACS Med Chem Lett, 2020).

Activity calls are given as the source filed them. No cut-off for these calls is given here.

Data set [1] has as its system Mus musculus. Put plainly: Anti-colitis activity in Gpbar1 (-/-) TNBS-induced C57BL/6NCrl mouse model of colitis assessed as decrease in Clinical Disease activity index at 30 mg/kg, po. Type of data set: functional, organism-based. The method, boiled down: (§1)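 Gpbar1+/+ and Gpbar1–/– mice given TNBS alone or with test agent at 30 mg/kg; body weight change and CDAI followed over the colitis course; colon sections H&E stained (10× magnification); n = 5 per group.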

For data set [2], the system named is Mus musculus. Put plainly: Anti-colitis activity in Gpbar1 (+/+) TNBS-induced C57BL/6NCrl mouse model of colitis assessed as decrease in Clinical Disease activity index at 30 mg/kg, po. The data set is classed as functional, organism-based. The method, boiled down: as §1
The test system of data set [3] is Mus musculus. Description: Effect on IL-10 mRNA expression in Gpbar1 deficient TNBS-induced C57BL/6NCrl mouse model of colitis harboring […] expression at 30 mg/kg, po by RT-PCR analysis. Type of data set: functional, organism-based. The gist of the method:
(§2)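 Gpbar1+/+ and Gpbar1–/– mice given TNBS alone or with test agent at 30 mg/kg; colon samples analysed by RT-PCR for relative mRNA of Il-1β, Il-6, Tnf-α, Il-10 and Gpbar1.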

The target in data set [4] is T1, G-protein coupled bile acid receptor 1 (Homo sapiens) (UniProt Q8TDU6).
T1 sequence (whole entry): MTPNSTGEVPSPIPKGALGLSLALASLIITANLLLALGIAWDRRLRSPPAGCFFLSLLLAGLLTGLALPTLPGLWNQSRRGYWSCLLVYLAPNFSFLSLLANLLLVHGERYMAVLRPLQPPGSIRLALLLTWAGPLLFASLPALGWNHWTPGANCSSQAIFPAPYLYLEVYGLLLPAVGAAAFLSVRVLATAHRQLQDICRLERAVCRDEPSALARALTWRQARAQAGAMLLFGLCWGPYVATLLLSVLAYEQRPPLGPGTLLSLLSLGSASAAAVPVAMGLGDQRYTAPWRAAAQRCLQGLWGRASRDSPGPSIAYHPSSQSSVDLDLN
Put plainly: Agonist activity at GPBAR1 receptor in human THP1 cells assessed as reduction in LPS-induced IL-1beta expression at 10 uM after 18 hrs by RT-PCR analysis. Type of data set: cell-based. The conditions noted are these: THP-1. The method, boiled down: (§3)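 THP1 monocytic/macrophage cells primed with LPS, then coincubated with or without test agent at 10 μM; expression of cytokine genes (IL-1β, IL-6, TNF-α, IL-10) measured.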

The species entered for a further data set is Homo sapiens. Description: Selectivity index, ratio of transactivation of human GPBAR1 receptor expressed in HEK293T cells assessed as maximum receptor activation at 10 uM to transactivation of human FXR (unknown origin) expressed in HepG2 cells co-expressing pSG5RXR/pGL4.70 assessed as maximum receptor activation at 10 uM. The data set is classed as cell-based. The gist of the method: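 Ratio of percent activity at GPBAR1 (HEK-293T, CRE-luciferase, 10 μM, vs TLCA 10 μM) to percent activity at FXR (HepG2, IR1-luciferase, 10 μM, vs CDCA 10 μM). Both taken from the same triplicate experiment.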

Data set [5] concerns the target T1, G-protein coupled bile acid receptor 1 (Homo sapiens). Put plainly: Agonist activity at GPBAR1 receptor in LPS-stimulated human THP1 cells assessed as increase in IL-10 expression at 10 uM after 18 hrs by RT-PCR analysis. Type of data set: cell-based. To be noted: THP-1. The gist of the method:
as §3

The nature of data set [6]: Aqueous solubility of compound in pH 7.4 PBS/MeOH at 10 mM after 24 hrs by LC-MS analysis. The data set is classed as physicochemical. The conditions noted are these: buffer, pH 7.4, 24 h, 10000 µM.
Data set [7] has as its system Mus musculus. Description: Antiinflammatory activity in Gpbar1 (+/+) TNBS-induced C57BL/6NCrl mouse model of colitis assessed as reduction in IL-6 mRNA expression at 30 mg/kg, po by RT-PCR analysis. Type of data set: functional, organism-based. The gist of the method:
as §2

The test system of data set [8] is Mus musculus. Description: Effect on TNFalpha mRNA expression in Gpbar1 deficient TNBS-induced C57BL/6NCrl mouse model of colitis harboring […] expression at 30 mg/kg, po by RT-PCR analysis. Type of data set: functional, organism-based. The gist of the method: as §2
For data set [9], the system named is Mus musculus. Description: Antiinflammatory activity in Gpbar1 (+/+) TNBS-induced C57BL/6NCrl mouse model of colitis assessed as increase in IL-10 mRNA expression at 30 mg/kg, po by RT-PCR analysis. The data set is classed as functional, organism-based. The gist of the method:
as §2

The target in data set [10] is T2, Bile acid receptor (Homo sapiens) (UniProt Q96RI1).
T2 sequence (whole entry): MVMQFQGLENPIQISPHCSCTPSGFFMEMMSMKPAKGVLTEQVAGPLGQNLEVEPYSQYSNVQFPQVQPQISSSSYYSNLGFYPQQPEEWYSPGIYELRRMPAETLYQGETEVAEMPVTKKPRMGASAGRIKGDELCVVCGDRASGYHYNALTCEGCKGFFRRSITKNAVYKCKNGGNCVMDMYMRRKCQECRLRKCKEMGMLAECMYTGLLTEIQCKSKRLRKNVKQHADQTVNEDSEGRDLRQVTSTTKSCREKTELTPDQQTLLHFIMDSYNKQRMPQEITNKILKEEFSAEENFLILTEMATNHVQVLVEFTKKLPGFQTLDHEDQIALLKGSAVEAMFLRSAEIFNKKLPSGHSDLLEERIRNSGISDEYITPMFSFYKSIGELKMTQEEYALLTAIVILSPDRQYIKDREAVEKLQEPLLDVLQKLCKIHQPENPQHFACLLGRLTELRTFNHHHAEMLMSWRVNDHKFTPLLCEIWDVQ
Description: Transactivation of FXR (unknown origin) expressed in HepG2 cells co-expressing pSG5RXR/pGL4.70 assessed as maximum receptor activation at 10 uM after 18 hrs by IR1 driven dual renilla-luciferase reporter gene assay relative to relative to CDCA. Type of data set: cell-based. The gist of the method:
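FXR reporter assay in HepG2 cells transfected with FXR and an IR1-driven luciferase reporter, compound at 10 μM. Efficacy is maximal IR1 transactivation relative to CDCA (10 μM). One experiment, triplicate.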
On the technique in general: In a reporter assay the amount or activity of a reporter protein is the signal.

The test system of data set [11] is Mus musculus. Put plainly: Antiinflammatory activity in Gpbar1 (+/+) TNBS-induced C57BL/6NCrl mouse model of colitis assessed as reduction in IL-1beta mRNA expression at 30 mg/kg, po by RT-PCR analysis. The data set is classed as functional, organism-based. The gist of the method: as §2
For data set [12], the system named is Mus musculus. Description: Effect on IL-6 mRNA expression in Gpbar1 deficient TNBS-induced C57BL/6NCrl mouse model of colitis harboring assessed as reduction in IL-6 mRNA expression at 30 mg/kg, po by RT-PCR analysis. Type of data set: functional, organism-based. The gist of the method: as §2
Data set [13] relates to Mus musculus. Description: Anti-colitis activity in Gpbar1 (-/-) TNBS-induced C57BL/6NCrl mouse model of colitis assessed as effect on body weight loss at 30 mg/kg, po. The data set is classed as functional, organism-based. The method, boiled down: as §1
Data set [14] relates to Mus musculus. Description: Anti-colitis activity in Gpbar1 (+/+) TNBS-induced C57BL/6NCrl mouse model of colitis assessed as effect on body weight loss at 30 mg/kg, po. Type of data set: functional, organism-based. The gist of the method:
as §1

The target in data set [15] is T1, G-protein coupled bile acid receptor 1 (Homo sapiens). Description: Transactivation of human GPBAR1 receptor expressed in HEK293T cells assessed as maximum receptor activation at 10 uM after 18 hrs by cAMP response element driven renilla-luciferase dual reporter gene assay relative to TLCA. Type of data set: functional, cell-based. To be noted: HEK-293T. The method, boiled down: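 HEK-293T cells transfected with GPBAR1 and a CRE-driven luciferase reporter, exposed to compound at 10 μM. Efficacy is maximal CRE transactivation as percent of that caused by TLCA (10 μM). One experiment, triplicate.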

Data set [16] has as its system Mus musculus. Put plainly: Anti-colitis activity in Gpbar1 (+/+) TNBS-induced C57BL/6NCrl mouse model of colitis assessed as colon damage at 30 mg/kg, po by H and E staining analysis. The data set is classed as functional, organism-based. The method, boiled down:
as §1

Data set [17] has as its target T1, G-protein coupled bile acid receptor 1 (Homo sapiens). Put plainly: Agonist activity at GPBAR1 receptor in human THP1 cells assessed as reduction in LPS-induced IL-6 expression at 10 uM after 18 hrs by RT-PCR analysis. The data set is classed as cell-based. The conditions noted are these: THP-1. The method, boiled down: as §3
Data set [18] has the same target. Put plainly: Agonist activity at GPBAR1 receptor in human THP1 cells assessed as reduction in LPS-induced TNFalpha expression at 10 uM after 18 hrs by RT-PCR analysis. Type of data set: cell-based. The conditions noted are these: THP-1. The method, boiled down: as §3
For data set [19], the system named is Mus musculus. Put plainly: Effect on IL-1beta mRNA expression in Gpbar1 deficient TNBS-induced C57BL/6NCrl mouse model of colitis harboring […] expression at 30 mg/kg, po by RT-PCR analysis. The data set is classed as functional, organism-based. The gist of the method: as §2
Data set [20] concerns Mus musculus. Put plainly: Anti-colitis activity in Gpbar1 (-/-) TNBS-induced C57BL/6NCrl mouse model of colitis assessed as colon damage at 30 mg/kg, po by H and E staining analysis. The data set is classed as functional, organism-based. The gist of the method: as §1
Data set [21] has as its system Mus musculus. Description: Antiinflammatory activity in Gpbar1 (+/+) TNBS-induced C57BL/6NCrl mouse model of colitis assessed as reduction in TNFalpha mRNA expression at 30 mg/kg, po by RT-PCR analysis. Type of data set: functional, organism-based. The gist of the method: as §2

With `CC[C@]1(O)C[C@H]2[C@@H]3CC[C@H]([C@H](C)CC#N)[C@@]3(C)CC[C@@H]2[C@@]2(C)CC[C@@H](O)C[C@@H]12`, the result with Mus musculus [1], with Mus musculus [3], in the data set with Mus musculus [8], in the data set on Mus musculus [12], with Mus musculus [13] and in the data set on Mus musculus [19] was inactive. The result in the data set on Mus musculus [20] was inactive. The result (in the data set with Mus musculus [2]; in data set [4]; in data set [5]; with Mus musculus [7]; in the data set with Mus musculus [9]; in the data set with Mus musculus [11]) was Active. Further, the outcome (in the data set with Mus musculus [14]; with Mus musculus [16]; in data set [17]; in [18]; with Mus musculus [21]) was Active. Besides, the Selectivity Index in the data set listed under Homo sapiens turned out to be 8.2. Besides, in data set [6], the solubility entry was “Soluble”. Besides, the max activation is 12.3% in data set [10] and 101% in data set [15].
